Results reported in ChEMBL document CHEMBL1833940, “Discovery of 3-(2,6-dichloro-3,5-dimethoxy-phenyl)-1-{6-[4-(4-ethyl-piperazin-1-yl)-phenylamino]-pyrimidin-4-yl}-1-methyl-urea (NVP-BGJ398), a potent and selective inhibitor of the fibroblast growth factor receptor family of receptor tyrosine kinase” (J Med Chem, 2011).
pIC50: −log10 of the molar value. The source made the active and inactive calls. No cut-off for these calls is given here.

Columns and labels:
Cytochrome P450 2D6 = Cytochrome P450 2D6 (Homo sapiens, UniProt P10635); experiment: Inhibition of CYP2D6 using AMMC as substrate; assay type: ADME
Summary of the method: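 Human CYP450 inhibition was measured with isoform-specific fluorogenic probe substrates: CEC for 1A2 and 2C19, MFC for 2C9, AMMC for 2D6. Incubation was at 37 °C with an NADPH-regenerating system in 384-well format. Metabolite was quantified by fluorescence, and IC50 was obtained by curve fitting.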

[1] = molecular target: Tyrosine-protein kinase Lck (Homo sapiens, UniProt P06239); experiment: Inhibition of recombinant LCK kinase
Summary of the method: (§1)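 Purified recombinant kinases under optimized conditions, with peptide substrates and ATP at each kinase's Km. Phosphorylation was read out by microfluidic mobility shift, and IC50 values were obtained.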

[2] = Tmax in tumor of RT112/luc1 cells implanted athymic nude mouse at 20 mg/kg, po by LC/MS/MS analysis; assay type: ADME, organism-based, Neoplasm; design: dose 20 mg/kg, route oral
Summary of the method: (§2)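 Female athymic nude mice carrying subcutaneous RT112/luc1 tumors (ca. 300–400 mm3). Dosing was 5 mg/kg iv by tail vein in NMP/PEG200 (1:9) or 20 mg/kg by oral gavage as a suspension in PEG300/D5W (2:1). Groups (n = 4) were sacrificed from 0.083 to 24 h. Plasma and tumor were measured by LC-MS/MS (LOQ 5 ng/mL, 10 ng/g). Noncompartmental analysis used the linear trapezoidal AUC; F was calculated from dose-normalized AUC.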

Plasma [3] = experiment: Dose normalized AUC in plasma of RT112/luc1 cells implanted athymic nude mouse at 5 mg/kg, iv by LC/MS/MS analysis; assay type: ADME, organism-based; design: dose 5 mg/kg, route intravenous; conditions: in vivo
Summary of the method: (§3)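 Female athymic nude mice carried subcutaneous RT112/luc1 tumors (5×10^6 cells, 50% Matrigel; about 300–400 mm3). Dosing was either 5 mg/kg iv by tail vein in NMP/PEG200 (1:9) or 20 mg/kg oral suspension in PEG300/D5W (2:1). Groups of mice (n = 4) were sacrificed at 0.083–24 h. Plasma and tumor levels were measured by LC-MS/MS (LOQ 5 ng/mL, 10 ng/g).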

Plasma [4] = experiment: Dose normalized AUC in plasma of RT112/luc1 cells implanted athymic nude mouse at 20 mg/kg, po by LC/MS/MS analysis; assay type: ADME, organism-based; design: dose 20 mg/kg, route oral; conditions: in vivo; summary of the method: as §3
[5] = Oral bioavailability RT112/luc1 cells implanted athymic nude mouse; assay type: ADME, organism-based; conditions: in vivo; summary of the method: as §2
RT-112 = experiment: Antiproliferative activity against human RT112 cells overexpressing wild type FGFR3 after 72 hrs; assay type: functional, cell-based; conditions: RT-112, 72 h
Summary of the method: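 Bladder cancer lines from ATCC or DSMZ were seeded in 96-well plates (RT4, RT112 at 8500 cells/well; others at 5000 cells/well) in growth medium. Compound dilutions or DMSO were added 24 h later and incubated 72 h. Cells were fixed with glutaraldehyde, stained with 0.05% methylene blue and eluted with 3% HCl, then OD650 nm was read.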

[6] = molecular target: Tyrosine-protein kinase receptor UFO (Homo sapiens, UniProt P30530); experiment: Inhibition of recombinant AXL; summary of the method: as §1
[7] = molecular target: Hepatocyte growth factor receptor (Homo sapiens, UniProt P08581); experiment: Inhibition of recombinant MET
Summary of the method: (§4)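 Purified recombinant kinases were tested under optimized conditions with peptide substrates. ATP was set at each kinase's Km. Phosphorylation was read out by microfluidic mobility shift, and IC50 values were determined.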

[8] = molecular target: Mitogen-activated protein kinase 1 (Homo sapiens, UniProt P28482); experiment: Inhibition of recombinant ERK2
Summary of the method: (§5)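 Purified recombinant kinases under optimized conditions with peptide substrates. ATP was set at each kinase's Km. Phosphorylation was read by microfluidic mobility-shift separation of substrate and product; IC50 determined.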

[9] = molecular target: Protein kinase C theta type (Homo sapiens, UniProt Q04759); experiment: Inhibition of recombinant PKCtheta; summary of the method: as §5
[10] = molecular target: Serine/threonine-protein kinase N2 (Homo sapiens, UniProt Q16513); experiment: Inhibition of recombinant PKN2; summary of the method: as §5
[11] = molecular target: Tyrosine-protein kinase ZAP-70 (Homo sapiens, UniProt P43403); experiment: Inhibition of recombinant ZAP70; summary of the method: as §4
BaF3 = experiment: Antiproliferative activity against mouse wild type BAF3 cells assessed as decrease in cell viability by luminescence-based assay
Summary of the method: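 IL-3-independent BaF3 or BaF3 Tel-TK cells were grown in RPMI-1640 with 10% FBS and seeded at 4250 cells/well in 384-well plates. Compound serially diluted in DMSO was pin-transferred, followed by 48 h at 37 °C, 5% CO2. Viability was read by Bright-Glo luciferase luminescence.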

Rattus norvegicus [12] = experiment: Inhibition of FGFR autophosphorylation in RT112 tumor bearing nude rowett rat assessed as decrease in pMAPK concentration at 4.25 to 8.51 mg/kg, po administered as a single dose after 24 hrs by Western blot analysis; assay type: functional, organism-based
Summary of the method: (§6)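 RT112 subcutaneous xenografts in female nude Rowett rats (n = 4). Single oral gavage of the monophosphate salt at 4.25 or 8.51 mg/kg (free base equivalents) in acetic acid–acetate buffer pH 4.6/PEG300 (1:1). Tumors were collected at time points up to 24 h, frozen, homogenized and lysed. Western blots probed pFRS2(Tyr196) and pMAPK, with total FRS2, total MAPK or β-tubulin as loading controls.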

Rattus norvegicus [13] = experiment: Inhibition of FGFR autophosphorylation in RT112 tumour bearing nude Rowett rat assessed as decrease in pMAPK concentration at 4.25 mg/kg, po administered as a single dose by Western blot analysis; assay type: functional, organism-based; design: dose 4.25 mg/kg; summary of the method: as §6
Rattus norvegicus [14] = experiment: Inhibition of FGFR autophosphorylation in RT112 tumour bearing po dosed nude Rowett rat assessed as decrease in pFRS2 concentration administered as a single dose by Western blot analysis; assay type: functional, organism-based; summary of the method: as §6
Rattus norvegicus [15] = experiment: Inhibition of FGFR autophosphorylation in RT112 tumor bearing nude rowett rat assessed as decrease in pFRS2 concentration at 8.51 mg/kg, po administered as a single dose after 16 hrs by Western blot analysis; assay type: functional, organism-based; design: dose 8.51 mg/kg; summary of the method: as §6
Tumour [16] = experiment: Drug uptake in tumor of nude rowett rat bearing human RT112 cells at 4.25 mg/kg, po administered as a single dose after 7 hrs by LC-MS/MS analysis; assay type: ADME, organism-based, Neoplasm, RT-112; design: dose 4.25 mg/kg, route oral; conditions: in vivo
Summary of the method: (§7)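 Nude Rowett rats bearing subcutaneous RT112 tumors (n = 4) received a single gavage of monophosphate salt at 4.25 or 8.51 mg/kg free base in acetate buffer pH 4.6/PEG300. Tumors were collected at intervals after dosing, frozen and homogenized in an equal volume of ice-cold PBS. Compound levels were measured by LC-MS/MS (LOQ 3 ng/mL).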

Tumour [17] = experiment: Drug uptake in tumor of nude rowett rat bearing human RT112 cells at 8.51 mg/kg, po administered as a single dose after 3 hrs by LC-MS/MS analysis; assay type: ADME, organism-based, Neoplasm, RT-112; design: dose 8.51 mg/kg, route oral; conditions: in vivo; summary of the method: as §7
Mus musculus = experiment: Antiangiogenic activity in FVB mouse agar chamber model assessed as inhibition of VEGF-induced angiogenesis at 10 to 50 mg/kg, po administered for 4 days; assay type: functional, organism-based
Summary of the method: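 Female FVB mice implanted subcutaneously with perfluoroalkoxy-Teflon chambers holding 0.8% agar with 20 U/mL heparin, with or without dog VEGF 2 μg/mL or bFGF 0.3 μg/mL. Oral dosing at 10, 30, 50 mg/kg/day in 10% NMP/PEG300 (5 mL/kg), started before implantation and continued 3 days. Capsules were removed 24 h after the last dose. Readout was capsule weight and Tie-2 by ELISA, as % inhibition against vehicle and no-growth-factor background.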

Chain of Tyrosine-protein kinase ZAP-70 (P43403 whole entry): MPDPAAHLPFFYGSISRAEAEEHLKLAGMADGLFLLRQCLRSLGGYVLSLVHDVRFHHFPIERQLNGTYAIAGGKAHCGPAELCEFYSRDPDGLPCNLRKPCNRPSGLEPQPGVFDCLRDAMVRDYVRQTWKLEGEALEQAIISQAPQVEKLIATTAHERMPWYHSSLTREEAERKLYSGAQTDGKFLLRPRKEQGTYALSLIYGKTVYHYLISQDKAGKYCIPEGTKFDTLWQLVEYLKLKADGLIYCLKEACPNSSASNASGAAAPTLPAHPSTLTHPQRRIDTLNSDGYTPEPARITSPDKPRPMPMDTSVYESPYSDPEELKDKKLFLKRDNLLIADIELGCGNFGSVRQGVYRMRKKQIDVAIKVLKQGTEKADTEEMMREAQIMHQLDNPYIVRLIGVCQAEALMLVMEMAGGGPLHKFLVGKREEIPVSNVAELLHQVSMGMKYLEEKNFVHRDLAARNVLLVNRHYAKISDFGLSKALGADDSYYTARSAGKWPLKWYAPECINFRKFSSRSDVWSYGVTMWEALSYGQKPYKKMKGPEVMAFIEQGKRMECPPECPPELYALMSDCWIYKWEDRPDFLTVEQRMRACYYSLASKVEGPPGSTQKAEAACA
Chain of Hepatocyte growth factor receptor (P08581 whole entry): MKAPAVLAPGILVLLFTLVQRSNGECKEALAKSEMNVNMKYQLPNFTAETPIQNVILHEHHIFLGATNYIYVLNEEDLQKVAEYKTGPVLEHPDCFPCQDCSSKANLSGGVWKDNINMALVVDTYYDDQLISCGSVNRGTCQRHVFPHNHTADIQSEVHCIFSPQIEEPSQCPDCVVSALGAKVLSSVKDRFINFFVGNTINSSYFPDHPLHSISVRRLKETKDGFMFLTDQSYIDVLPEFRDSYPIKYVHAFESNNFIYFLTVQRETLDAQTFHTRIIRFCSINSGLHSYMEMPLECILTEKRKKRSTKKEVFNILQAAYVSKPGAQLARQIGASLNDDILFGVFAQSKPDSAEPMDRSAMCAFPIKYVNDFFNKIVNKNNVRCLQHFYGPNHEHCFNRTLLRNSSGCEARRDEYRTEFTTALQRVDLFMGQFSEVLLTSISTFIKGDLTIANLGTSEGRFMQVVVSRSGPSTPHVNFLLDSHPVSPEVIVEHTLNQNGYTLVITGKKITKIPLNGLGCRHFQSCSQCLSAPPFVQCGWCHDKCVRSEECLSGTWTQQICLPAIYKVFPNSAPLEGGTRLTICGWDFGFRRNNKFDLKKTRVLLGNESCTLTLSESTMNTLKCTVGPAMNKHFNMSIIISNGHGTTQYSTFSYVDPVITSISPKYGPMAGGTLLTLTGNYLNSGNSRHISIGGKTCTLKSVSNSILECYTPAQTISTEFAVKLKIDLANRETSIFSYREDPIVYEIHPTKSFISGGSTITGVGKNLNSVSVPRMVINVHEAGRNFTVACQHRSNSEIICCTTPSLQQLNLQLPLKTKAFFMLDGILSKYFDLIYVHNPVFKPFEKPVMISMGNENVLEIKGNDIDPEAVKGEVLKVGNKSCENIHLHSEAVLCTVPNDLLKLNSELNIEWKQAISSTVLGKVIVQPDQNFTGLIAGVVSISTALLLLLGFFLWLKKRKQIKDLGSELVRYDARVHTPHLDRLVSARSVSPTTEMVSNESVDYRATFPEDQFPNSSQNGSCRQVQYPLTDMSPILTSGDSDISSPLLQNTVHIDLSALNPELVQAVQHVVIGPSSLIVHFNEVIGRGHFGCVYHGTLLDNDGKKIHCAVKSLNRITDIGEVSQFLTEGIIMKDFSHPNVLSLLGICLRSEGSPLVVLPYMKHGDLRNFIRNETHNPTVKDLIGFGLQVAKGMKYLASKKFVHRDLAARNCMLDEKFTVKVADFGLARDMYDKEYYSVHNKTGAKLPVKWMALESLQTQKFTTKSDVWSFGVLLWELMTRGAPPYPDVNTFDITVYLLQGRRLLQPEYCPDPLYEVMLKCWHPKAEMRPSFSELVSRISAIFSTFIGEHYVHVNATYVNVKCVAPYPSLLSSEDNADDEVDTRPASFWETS
Chain of Cytochrome P450 2D6 (P10635 whole entry, canonical isoform): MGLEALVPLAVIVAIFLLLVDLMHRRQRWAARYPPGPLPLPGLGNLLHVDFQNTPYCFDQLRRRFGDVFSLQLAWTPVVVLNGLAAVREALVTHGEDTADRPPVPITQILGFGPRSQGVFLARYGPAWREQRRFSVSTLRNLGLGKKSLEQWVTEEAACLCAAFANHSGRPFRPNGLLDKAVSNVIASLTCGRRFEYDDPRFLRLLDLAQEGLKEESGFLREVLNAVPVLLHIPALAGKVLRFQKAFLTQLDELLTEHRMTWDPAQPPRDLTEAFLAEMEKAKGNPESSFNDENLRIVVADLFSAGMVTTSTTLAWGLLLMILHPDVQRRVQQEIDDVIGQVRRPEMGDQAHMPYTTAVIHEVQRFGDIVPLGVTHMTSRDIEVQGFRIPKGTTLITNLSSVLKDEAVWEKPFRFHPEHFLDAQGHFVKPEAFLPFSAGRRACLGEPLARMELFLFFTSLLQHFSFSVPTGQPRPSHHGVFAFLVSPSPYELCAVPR
Chain of Tyrosine-protein kinase receptor UFO (P30530 whole entry): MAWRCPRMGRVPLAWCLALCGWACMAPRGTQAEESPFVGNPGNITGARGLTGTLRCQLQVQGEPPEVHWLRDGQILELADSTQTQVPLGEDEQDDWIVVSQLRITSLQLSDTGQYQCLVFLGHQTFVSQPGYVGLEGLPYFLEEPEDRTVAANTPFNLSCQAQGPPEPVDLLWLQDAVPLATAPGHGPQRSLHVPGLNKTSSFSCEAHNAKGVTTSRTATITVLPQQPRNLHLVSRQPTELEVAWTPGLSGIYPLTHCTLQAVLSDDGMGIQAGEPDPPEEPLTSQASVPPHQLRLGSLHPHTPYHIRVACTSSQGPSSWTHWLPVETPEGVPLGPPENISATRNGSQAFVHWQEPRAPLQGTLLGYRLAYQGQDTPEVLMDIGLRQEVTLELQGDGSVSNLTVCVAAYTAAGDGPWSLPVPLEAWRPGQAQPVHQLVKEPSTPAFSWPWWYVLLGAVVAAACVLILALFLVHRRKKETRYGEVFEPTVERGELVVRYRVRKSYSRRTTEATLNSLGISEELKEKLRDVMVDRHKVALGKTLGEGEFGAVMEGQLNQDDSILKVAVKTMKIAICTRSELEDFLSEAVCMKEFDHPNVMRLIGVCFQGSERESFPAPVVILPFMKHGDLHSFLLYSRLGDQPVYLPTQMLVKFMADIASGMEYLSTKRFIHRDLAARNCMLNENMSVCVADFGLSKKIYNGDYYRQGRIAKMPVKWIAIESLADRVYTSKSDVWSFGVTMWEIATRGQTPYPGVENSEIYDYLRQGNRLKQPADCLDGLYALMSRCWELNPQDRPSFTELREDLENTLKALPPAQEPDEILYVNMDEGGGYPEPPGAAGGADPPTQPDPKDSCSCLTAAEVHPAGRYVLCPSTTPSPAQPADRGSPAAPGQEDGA
Chain of Protein kinase C theta type (Q04759 whole entry): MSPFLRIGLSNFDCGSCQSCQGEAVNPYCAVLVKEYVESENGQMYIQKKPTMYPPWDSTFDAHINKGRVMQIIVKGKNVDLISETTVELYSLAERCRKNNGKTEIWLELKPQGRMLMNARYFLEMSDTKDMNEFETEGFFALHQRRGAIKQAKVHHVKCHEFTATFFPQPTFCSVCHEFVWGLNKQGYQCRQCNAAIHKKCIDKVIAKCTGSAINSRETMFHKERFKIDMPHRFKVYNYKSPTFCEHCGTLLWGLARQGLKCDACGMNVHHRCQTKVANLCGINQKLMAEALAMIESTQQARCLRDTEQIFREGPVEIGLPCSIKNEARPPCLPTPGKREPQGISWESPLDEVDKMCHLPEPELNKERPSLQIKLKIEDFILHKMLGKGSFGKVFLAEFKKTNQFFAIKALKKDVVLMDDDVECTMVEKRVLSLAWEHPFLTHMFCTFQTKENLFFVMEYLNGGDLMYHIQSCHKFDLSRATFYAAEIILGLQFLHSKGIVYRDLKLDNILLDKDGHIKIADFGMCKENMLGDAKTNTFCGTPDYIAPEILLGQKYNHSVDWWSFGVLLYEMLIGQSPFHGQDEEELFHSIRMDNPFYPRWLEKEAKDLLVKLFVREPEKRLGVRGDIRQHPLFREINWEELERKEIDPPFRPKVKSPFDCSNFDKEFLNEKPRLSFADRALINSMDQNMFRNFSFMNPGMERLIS
Chain of Mitogen-activated protein kinase 1 (P28482 whole entry): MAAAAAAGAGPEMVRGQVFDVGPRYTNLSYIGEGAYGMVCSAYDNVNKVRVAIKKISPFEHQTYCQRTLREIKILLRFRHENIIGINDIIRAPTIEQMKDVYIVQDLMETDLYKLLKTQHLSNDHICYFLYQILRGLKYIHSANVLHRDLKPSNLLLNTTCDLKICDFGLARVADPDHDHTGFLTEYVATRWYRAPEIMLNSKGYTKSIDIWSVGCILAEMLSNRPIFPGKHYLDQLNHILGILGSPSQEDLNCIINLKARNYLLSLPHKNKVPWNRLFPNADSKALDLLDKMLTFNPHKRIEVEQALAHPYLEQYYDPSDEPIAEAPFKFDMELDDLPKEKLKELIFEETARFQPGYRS
Chain of Tyrosine-protein kinase Lck (P06239 whole entry): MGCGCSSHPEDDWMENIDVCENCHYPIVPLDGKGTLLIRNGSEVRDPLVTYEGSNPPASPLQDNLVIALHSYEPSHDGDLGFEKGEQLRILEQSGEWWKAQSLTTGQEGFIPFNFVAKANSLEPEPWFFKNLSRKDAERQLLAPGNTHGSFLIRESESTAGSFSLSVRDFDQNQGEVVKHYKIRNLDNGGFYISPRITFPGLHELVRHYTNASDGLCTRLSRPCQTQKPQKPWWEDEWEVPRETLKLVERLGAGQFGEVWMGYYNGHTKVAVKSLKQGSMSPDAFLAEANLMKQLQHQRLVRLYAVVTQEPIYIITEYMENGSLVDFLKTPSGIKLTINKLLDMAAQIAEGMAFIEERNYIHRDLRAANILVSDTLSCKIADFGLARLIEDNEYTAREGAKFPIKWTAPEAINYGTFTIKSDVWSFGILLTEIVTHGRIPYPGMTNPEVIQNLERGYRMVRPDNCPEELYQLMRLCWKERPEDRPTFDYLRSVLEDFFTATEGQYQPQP

pIC50 (Cytochrome P450 2D6): < 5.00
pIC50 [1]: 5.60
Tmax [2]: 8 h
AUC/dose (Plasma [3]): 0.6 µM·h
AUC/dose (Plasma [4]): 0.18 µM·h
bioavailability [5]: 32%
pIC50 [6]: < 5.00
pIC50 [7]: < 5.00
pIC50 [8]: < 5.00
pIC50 [9]: < 5.00
pIC50 [10]: < 5.00
pIC50 [11]: < 5.00
pIC50 (BaF3): 5.73
Drug uptake (Tumour [16]): 0.65 nmol/g
Drug uptake (Tumour [17]): 1.96 nmol/g
SMILES: CCN1CCN(c2ccc(Nc3cc(N(C)C(=O)Nc4c(Cl)c(OC)cc(OC)c4Cl)ncn3)cc2)CC1.O=P(O)(O)O [INFIGRATINIB PHOSPHATE]
pIC50 (RT-112): 8.30
inhibition (Rattus norvegicus [12]): inactive
inhibition (Rattus norvegicus [13]): Active
Activity (Rattus norvegicus [14]): Dose-dependent effect
inhibition (Rattus norvegicus [15]): Active
inhibition (Mus musculus): inactive
